Laboratory results taken from the EternaBench riboswitch data.

System: MS2 coat protein
Test: apparent Kd, MS2 coat protein; higher = weaker binding; RNA-MaP array; FMN 200 µM where present
Summary of the method: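 Designs on Illumina sequencing-chip clusters, transcribed by stalled E. coli RNA polymerase, were exposed to SNAP-549-labelled MS2 coat protein in doubling steps from 0.7 or 1.5 nM up to 3 µM, without and then with constant ligand. The buffer held 100 mM Tris-HCl pH 7.5, 80 mM KCl, 4 mM MgCl2, BSA, DTT, yeast tRNA and Tween-20. Apparent Kd values are medians of filtered per-cluster binding-curve fits to green signal normalised to red-channel RNA signal and control-cluster median Fmax.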

[1] = designed as: OFF switch for flavin mononucleotide, no ligand
[2] = ligand present: flavin mononucleotide, designed as: OFF switch for flavin mononucleotide
[3] = designed as: ON switch for flavin mononucleotide, no ligand
[4] = ligand present: flavin mononucleotide, designed as: ON switch for flavin mononucleotide

Sequence	apparent Kd [1] [nM]	apparent Kd [2] [nM]	apparent Kd [3] [nM]	apparent Kd [4] [nM]
GGUUAUUGCAAGGAUAUGCUUAUUUGAGAAAUUGCAGAAGGUGCAACAUGAGGAUCACCCAUGUUGGAUGGGUU	65.2	278	–	–
ACAUUGAUUGUGAGGAUAUCGAUGUGAUGGUAUGUCGAGAAGGCACAUGAGGAUCACCCAUGUGGGUGUGGGCA	259	292	–	–
AAGGUCAUCUGAGGAUAUCGACCUCAAAGGCUACGAGAAGGCAGACUGACAUGAGGAUCACCCAUGUACCGGGAAGAUGCCUCC	15.8	173	–	–
GGUCAUCAAGUCAGGAUAUCGUCUGGUCGAUCAGGCGAGAAGGGACAUGAGGAUCACCCAUGUCGACUCAUCAG	28.7	127	–	–
GGCUGGUGACAGCAUCCAUCAAAACAUGAGGAUCACCCAUGUAGAAGGCUGUACGGUUACCGUACAGAGGAUAUACAAUGAUGU	14	23.9	–	–
GCAUUGAUAACAGGAUAUAUGAAUCCUACAUGAGGAUCACCCAUGUAGGUGAUCAGCCGCGAUUAGUAGAAGGGUUAUCAAUGC	–	–	11.4	6.43
UUAAUUAAUUAAUUGCAGAAACAUGAGGAUCACCCAUGUAUAUAGGAUAUCGUCAGGAAUACUGACGAGAAGGAUAUACACUGC	23.4	32.5	–	–
CCGAAUAAGCAGGAUAUCGAAUCGGAAACGAUUCGAGAAGGGUUAACAUGAGGAUCACCCAUGUUCCUUAACGG	20.3	22.2	–	–
UGCAGACGAGGAUAUAGAUUUAAGUACAUGAGGAUCACCCAUGUGCAUAUGUAUUUAGAUUUAGAAGGCGUCUGCU	415	383	–	–
CUCCAGCAAGGAUAUACAUGAGGAUCACCCAUGUAAAGACAAGAGUUGGGAGACGCAUGUAGAAGGUGCACAUC	38.2	69	–	–
AUCAGCUCGUCAGGAUAUACAUCACUGCUUCGGCAGUGUAUCAUAACAACAUGAGGAUCACCCAUGUAGAAGGGACGAGCUGAU	23.8	34.7	–	–
ACGGUGGUCACAGGAUAUCCGGCCCGCGUGGCCGGAGAAGGGUGACUCAGAACCACAUGAGGAUCACCCAUGUGCCUUGCCGUA	–	–	102	35.5
GUUAUGCGGCAGGAUAUCCAUCCGCGGUAUGAUGGAGAAGGGCCGACAUGAGGAUCACCCAUGUGCGUCCUAAG	55.6	198	–	–
UGGUACAUGGGAGGAUAUGGGUUGAUAACAUGAGGAUCACCCAUGUUAAAUAAGCCGAGAGGCUACUAGAAGGCCCAUGUACCU	–	–	819	28.9
UUUAGUUGCGGGCAGGAUAUGUGUUAAAAUACAUGAGGAUCACCCAUGUGCGGGUAUAACACCCGACAGAAGGGCCAAUCGCGAC	–	–	73.6	24.4
AGAGACCUCACAGGAUAUGCUGGACUUUGUCCAGCAGAAGGGUGAAAACAUGAGGAUCACCCAUGUAUGGUCUCCAAAUUUAAU	–	–	167	12.8
GGCAUACAUGAGGAUCACCCAUGUAACCUGCACUAAGGAUAUGGCGUGGCCCAUGGCUACCCAGAAGGUAGAUAAA	–	–	136	195
UUUUUGUGAGGAUAUCAGUAGUAGAACAAUAGUACUACUACUGAGAAGGCACAUGAGGAUCACCCAUGUUUCUC	50.2	294	–	–
ACCUUACAUGAGGAUCACCCAUGUUAGGAUAUCUCGCCUGCACAAACACAGCGCAGGCAGAGAAGGGACGCGGG	28.2	35	–	–
AUCAGCUCGUCAGGAUAUACGUCACUGCGUCAGCAGUGUGGUAAGAUCACAUGAGGAUCACCCAUGUAGAAGGGACGAGCAGAU	13.7	262	–	–
